What was measured:
Format in all cases: functional
Mus musculus [1] = test: Analgesic activity in ICR mouse assessed as increase in pain threshold variation at 20 umol/kg, po administered as single dose measured after 180 mins by tail flick test
Procedure, shortened: (§1)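 Tail-flick test in mice housed 12/12 h light/dark at 21 ± 2 °C for one day. A single oral dose of 20 µmol/kg was given in 0.2 ml normal saline; vehicle controls got saline alone. Basal threshold was measured four times, then every 30 min to 180 min, with a 10 s cut-off. PTV = (post − basal)/basal. n = 12, mean ± SD%, one-way ANOVA.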

Mus musculus [2] = test: Analgesic activity in ICR mouse assessed as increase in pain threshold variation at 20 umol/kg, po administered as single dose measured after 150 mins by tail flick test; procedure, shortened: as §1
Mus musculus [3] = test: Analgesic activity in ICR mouse assessed as increase in pain threshold variation at 20 umol/kg, po administered as single dose measured after 120 mins by tail flick test; procedure, shortened: as §1
Mus musculus [4] = test: Antiinflammatory activity in ICR mouse assessed as inhibition of xylene-induced ear edema at 20 umol/kg, po
Procedure, shortened: (§2)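 Male ICR mice (20 ± 2 g), 12 per group, were dosed orally: test agents as suspensions in normal saline, aspirin in CMC. After 30 min, 0.03 ml xylene was applied to both surfaces of the right ear, with the left ear as control. After 2 h the mice were killed, 8 mm ear discs were weighed, and edema was taken as right minus left weight.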

Mus musculus [5] = test: Analgesic activity in ICR mouse assessed as increase in pain threshold variation at 20 umol/kg, po administered as single dose measured after 90 mins by tail flick test; procedure, shortened: as §1
Mus musculus [6] = test: Analgesic activity in ICR mouse assessed as increase in pain threshold variation at 20 umol/kg, po administered as single dose measured after 30 mins by tail flick test; procedure, shortened: as §1
Mus musculus [7] = test: Analgesic activity in ICR mouse assessed as increase in pain threshold variation at 20 umol/kg, po administered as single dose measured after 60 mins by tail flick test; procedure, shortened: as §1
Mus musculus [8] = test: Analgesic activity in ICR mouse assessed as increase in pain threshold variation at 165 umol/kg, po administered as single dose measured after 180 mins by tail flick test
Mus musculus [9] = test: Analgesic activity in ICR mouse assessed as increase in pain threshold variation at 165 umol/kg, po administered as single dose measured after 60 mins by tail flick test
Mus musculus [10] = test: Analgesic activity in ICR mouse assessed as increase in pain threshold variation at 165 umol/kg, po administered as single dose measured after 120 mins by tail flick test
Mus musculus [11] = test: Analgesic activity in ICR mouse assessed as increase in pain threshold variation at 165 umol/kg, po administered as single dose measured after 90 mins by tail flick test
Mus musculus [12] = test: Analgesic activity in ICR mouse assessed as increase in pain threshold variation at 165 umol/kg, po administered as single dose measured after 150 mins by tail flick test
Mus musculus [13] = test: Antiinflammatory activity in ICR mouse assessed as inhibition of xylene-induced ear edema at 165 umol/kg, po; procedure, shortened: as §2
Mus musculus [14] = test: Analgesic activity in ICR mouse assessed as increase in pain threshold variation at 165 umol/kg, po administered as single dose measured after 30 mins by tail flick test
Mus musculus [15] = test: Analgesic activity in ICR mouse assessed as increase in pain threshold variation at 0.2 umol/kg, ip administered as single dose measured after 120 mins by tail flick test
Procedure, shortened: (§3)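 Mice were housed 12/12 h light/dark at 21 ± 2 °C for one day, then given a single dose. Tail-flick basal threshold was read four times, then every 30 min up to 180 min, with a 10 s cut-off. PTV = (post-dose threshold − basal)/basal. n = 12, mean ± SD%, one-way ANOVA against saline vehicle at each time point.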

Mus musculus [16] = test: Analgesic activity in ICR mouse assessed as increase in pain threshold variation at 2 umol/kg, ip administered as single dose measured after 30 mins by tail flick test; conditions: in the assay text read “po administered” for “ip administered”; procedure, shortened: as §3
Mus musculus [17] = test: Analgesic activity in ICR mouse assessed as increase in pain threshold variation at 0.2 umol/kg, ip administered as single dose measured after 180 mins by tail flick test; conditions: in the assay text read “po administered” for “ip administered”; procedure, shortened: as §3
Mus musculus [18] = test: Antiinflammatory activity in ICR mouse assessed as inhibition of xylene-induced ear edema at 10 umol/kg, po; procedure, shortened: as §2
Mus musculus [19] = test: Analgesic activity in ICR mouse assessed as increase in pain threshold variation at 2 umol/kg, ip administered as single dose measured after 150 mins by tail flick test; conditions: in the assay text read “po administered” for “ip administered”; procedure, shortened: as §3
Mus musculus [20] = test: Analgesic activity in ICR mouse assessed as increase in pain threshold variation at 2 umol/kg, ip administered as single dose measured after 120 mins by tail flick test; conditions: in the assay text read “po administered” for “ip administered”; procedure, shortened: as §3
Mus musculus [21] = test: Analgesic activity in ICR mouse assessed as increase in pain threshold variation at 0.2 umol/kg, ip administered as single dose measured after 90 mins by tail flick test; procedure, shortened: as §3
Mus musculus [22] = test: Analgesic activity in ICR mouse assessed as increase in pain threshold variation at 0.2 umol/kg, ip administered as single dose measured after 30 mins by tail flick test; procedure, shortened: as §3
Mus musculus [23] = test: Analgesic activity in ICR mouse assessed as increase in pain threshold variation at 2 umol/kg, ip administered as single dose measured after 60 mins by tail flick test; conditions: in the assay text read “po administered” for “ip administered”; procedure, shortened: as §3
Mus musculus [24] = test: Analgesic activity in ICR mouse assessed as increase in pain threshold variation at 0.2 umol/kg, ip administered as single dose measured after 60 mins by tail flick test; procedure, shortened: as §3
Mus musculus [25] = test: Analgesic activity in ICR mouse assessed as increase in pain threshold variation at 2 umol/kg, ip administered as single dose measured after 90 mins by tail flick test; conditions: in the assay text read “po administered” for “ip administered”; procedure, shortened: as §3
Mus musculus [26] = test: Analgesic activity in ICR mouse assessed as increase in pain threshold variation at 0.2 umol/kg, ip administered as single dose measured after 150 mins by tail flick test; conditions: in the assay text read “po administered” for “ip administered”; procedure, shortened: as §3
Mus musculus [27] = test: Antiinflammatory activity in ICR mouse assessed as inhibition of xylene-induced ear edema at 5 umol/kg, po; procedure, shortened: as §2
Mus musculus [28] = test: Analgesic activity in ICR mouse assessed as increase in pain threshold variation at 2 umol/kg, ip administered as single dose measured after 180 mins by tail flick test; procedure, shortened: as §3
Mus musculus [29] = test: Analgesic activity in ICR mouse assessed as increase in pain threshold variation at 20 umol/kg, ip administered as single dose measured after 30 mins by tail flick test
Procedure, shortened: (§4)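 Mice were housed on a 12/12 light/dark cycle at 21 ± 2 °C for one day before use. Each got a single intraperitoneal dose of 20 µmol/kg in normal saline; vehicle controls got […]. Tail-flick basal threshold was read four times, then every 30 min to 180 min with a 10 s cut-off. PTV = (post-dose threshold − basal)/basal. n = 12, mean ± SD, one-way ANOVA.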

Mus musculus [30] = test: Analgesic activity in ICR mouse assessed as increase in pain threshold variation at 20 umol/kg, ip administered as single dose measured after 150 mins by tail flick test; procedure, shortened: as §4
Mus musculus [31] = test: Analgesic activity in ICR mouse assessed as increase in pain threshold variation at 20 umol/kg, ip administered as single dose measured after 120 mins by tail flick test; procedure, shortened: as §4
Mus musculus [32] = test: Analgesic activity in ICR mouse assessed as increase in pain threshold variation at 20 umol/kg, ip administered as single dose measured after 180 mins by tail flick test; procedure, shortened: as §4
Mus musculus [33] = test: Analgesic activity in ICR mouse assessed as increase in pain threshold variation at 20 umol/kg, ip administered as single dose measured after 90 mins by tail flick test; procedure, shortened: as §4
Mus musculus [34] = test: Analgesic activity in ICR mouse assessed as increase in pain threshold variation at 20 umol/kg, ip administered as single dose measured after 60 mins by tail flick test; procedure, shortened: as §4

| Compound | Activity (Mus musculus [1]) [%] | Activity (Mus musculus [2]) [%] | Activity (Mus musculus [3]) [%] | inhibition in vivo at 20 µmol/kg (Mus musculus [4]) [%] | Activity (Mus musculus [5]) [%] | Activity (Mus musculus [6]) [%] | Activity (Mus musculus [7]) [%] | inhibition in vivo at 10 µmol/kg (Mus musculus [18]) [%] | inhibition in vivo at 5 µmol/kg (Mus musculus [27]) [%] | other results |
| --- | --- | --- | --- | --- | --- | --- | --- | --- | --- | --- |
| COC(=O)[C@H](COCc1ccccc1)/N=C/C=C/N[C@@H](COCc1ccccc1)C(=O)OC | 33.33 | 34.17 | 37.48 | 55 | 36.24 | 32.18 | 34.87 | – | – | – |
| COC(CC(OC)OC)OC | 11.89 | 11.8 | 11.93 | – | 12.15 | 6.22 | 11.84 | – | – | – |
| CC(=O)Oc1ccccc1C(=O)O [ASPIRIN] | – | – | – | – | – | – | – | – | – | Activity (Mus musculus [8]): 14.65%; Activity (Mus musculus [9]): 18.69%; Activity (Mus musculus [10]): 16.46%; Activity (Mus musculus [11]): 19.79%; Activity (Mus musculus [12]): 14.59%; inhibition in vivo at 165 µmol/kg (Mus musculus [13]): 65.1%; Activity (Mus musculus [14]): 12.88% |
| COC(=O)[C@H](C)/N=C/C=C/N[C@@H](C)C(=O)OC | 42.29 | 44.71 | 53.33 | 53.1 | 48.4 | 32.26 | 32.49 | 41.9 | 14.8 | Activity (Mus musculus [15]): 22.08%; Activity (Mus musculus [16]): 24.58%; Activity (Mus musculus [17]): 18.8%; Activity (Mus musculus [19]): 28.25%; Activity (Mus musculus [20]): 35.87%; Activity (Mus musculus [21]): 17.41%; Activity (Mus musculus [22]): 12.24%; Activity (Mus musculus [23]): 25%; Activity (Mus musculus [24]): 16.79%; Activity (Mus musculus [25]): 30.94%; Activity (Mus musculus [26]): 20.27%; Activity (Mus musculus [28]): 27.31% |
| COC(=O)[C@H](C)N | 11.44 | 11.01 | 11.55 | – | 12.02 | 7.37 | 12.66 | – | – | – |
| CCC(C)[C@H](/N=C/C=C/N[C@H](C(=O)OC)C(C)CC)C(=O)OC (some centres not stated) | 32.75 | 34.89 | 41.65 | 77.6 | 34.31 | 18.66 | 19.68 | 68 | 48.9 | – |
| COC(=O)[C@H](Cc1ccccc1)/N=C/C=C/N[C@@H](Cc1ccccc1)C(=O)OC | 30.66 | 35.33 | 40.67 | 36.8 | 35.82 | 28.22 | 28.92 | 25.4 | 12.9 | – |
| COC(=O)[C@H](CCSC)/N=C/C=C/N[C@@H](CCSC)C(=O)OC | 21.18 | 22.05 | 23.37 | 25.4 | 31.61 | 28.73 | 29.93 | – | – | – |
| COC(=O)[C@H](CC(C)C)/N=C/C=C/N[C@@H](CC(C)C)C(=O)OC | 41.84 | 42.38 | 45.12 | 88.6 | 40.37 | 26.52 | 29.79 | 80.9 | 73.1 | – |
| CN1CC[C@]23c4c5ccc(O)c4O[C@H]2[C@@H](O)C=C[C@H]3[C@H]1C5 [MORPHINE] | – | – | – | – | – | – | – | – | – | Activity (Mus musculus [29]): 147%; Activity (Mus musculus [30]): 36.7%; Activity (Mus musculus [31]): 64.9%; Activity (Mus musculus [32]): 32.9%; Activity (Mus musculus [33]): 122.7%; Activity (Mus musculus [34]): 177.6% |

Reference: ChEMBL document CHEMBL1157630, “A class of novel Schiff's bases: Synthesis, therapeutic action for chronic pain, anti-inflammation and 3D QSAR analysis” (2010)
